Data set [1] deals with Platelet-derived growth factor receptor alpha (Homo sapiens) (UniProt P16234). Briefly: Inhibition of human PDGFRA (575 to 1002 residues) expressed in mammalian expression system assessed as enzyme activity at 1 uM by KINOMEScan assay relative to control. Also on record: scale not given: the % may be the effect or the level left. The essentials: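 In vitro ATP-site competition binding assay across a panel of 456 kinases, with compound tested at 1 and 10 μM.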

Data set [2] in a line: Increase in secretion of basic-FGF in IL-1alpha activated RA patient-derived synovial fibroblasts at 0.6 to 3 uM preincubated for 3 hrs followed by IL-1alpha stimulation measured after 18 hrs by sandwich immunoassay. Conditions: human. Put shortly: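 Primary human RA synovial fibroblasts (donor RA2159) seeded at 1000 viable cells/well, grown ~24 h at 37 °C/5% CO2, then starved overnight in basal medium and for a further ~4 h in basal medium with 0.1% BSA. Inhibitor or DMSO given 3 h before stimulation. Supernatants from two adjacent wells pooled as one replicate, biological duplicate. Luminex multiplex panels (48 analytes), diluted 1:3. Mock-supernatant background and spiked-ligand cross-reactivity controls included.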

The target of data set [3] is RNA-binding protein 3 (Homo sapiens) (UniProt P98179). As to the kind of experiment: Binding affinity to RBM3 in human NCI-H23 cells at 1 uM by mass spectrometry based pull down assay. Type of data set: cell-based.
Data set [4] deals with Small ribosomal subunit protein uS7m (Homo sapiens) (UniProt Q9Y2R9). Briefly: Binding affinity to MRPS7 in human NCI-H23 cells at 1 uM by mass spectrometry based pull down assay. Type of data set: cell-based.
The target of data set [5] is 6-phosphogluconate dehydrogenase, decarboxylating (Homo sapiens) (UniProt P52209). As to the kind of experiment: Binding affinity to PGD in human NCI-H358 cells at 1 uM by mass spectrometry based pull down assay.
Data set [6] addresses Inter-alpha-trypsin inhibitor heavy chain H2 (Homo sapiens) (UniProt P19823). As to the kind of experiment: Binding affinity to ITIH2 in human NCI-H358 cells at 1 uM by mass spectrometry based pull down assay. Type of data set: cell-based.
Data set [7] concerns the target Quinone oxidoreductase (Homo sapiens) (UniProt Q08257). As to the kind of experiment: Binding affinity to CRYZ in human NCI-H358 cells at 1 uM by mass spectrometry based pull down assay. It counts as cell-based.
Data set [8] concerns the target T1, 80S Ribosome (Homo sapiens) (UniProt P08865+P42677+P62753+P15880+P23396+P61247+P62701+P22090+P46782+P62081+P62241+P46781+P46783+P62280+P25398+P62277+P62263+P62841+P62244+P62249+P08708+P62269+P39019+P60866+P63220+P62266+P62847+P62851+P62854+P62979+P62857+P62273+P62861+P39023+P36578+P46777+Q02878+P18124+P62424+P62917+P32969+P27635+P62906+P62913+P30050+P26373+P40429+P50914+P61313+P18621+Q07020+Q02543+P84098+P46778+P35268+P62829+P62750+P83731+P61254+P61353+P46776+P46779+P47914+P62888+P62899+P62910+P49207+P42766+P18077+Q9Y3U8+P83881+P61927+P61513+P63173+P62891+P62945+P05388+P05386). As to the kind of experiment: Binding affinity to RPL17 in human NCI-H358 cells at 1 uM by mass spectrometry based pull down assay. Type of data set: cell-based.

Data set [9] deals with Adenylyltransferase and sulfurtransferase MOCS3 (Homo sapiens) (UniProt O95396). As to the kind of experiment: Binding affinity to MOCS3 in human NCI-H358 cells at 1 uM by mass spectrometry based pull down assay. Type of data set: cell-based.
The subject of data set [10] is NCI-H358. As to the kind of experiment: Binding affinity to PTGES3L-AARSD1 in human NCI-H358 cells at 1 uM by mass spectrometry based pull down assay. It counts as cell-based.
Data set [11] concerns the target Actin-related protein 3 (Homo sapiens) (UniProt P61158). As to the kind of experiment: Binding affinity to ACTR3 in human NCI-H358 cells at 1 uM by mass spectrometry based pull down assay. Type of data set: cell-based. The essentials: (§1)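 NCI-H23 or NCI-H358 cells were grown and lysed. Lysates were incubated overnight at 4 °C with 1 μM biotinylated covalent probe or DMSO, then pulled down on streptavidin beads. Proteins were run on polyacrylamide gels and stained with Coomassie. Bands were excised, digested and identified by mass spectrometry.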

For data set [12], the target named is Actin-related protein 2/3 complex subunit 5 (Homo sapiens) (UniProt O15511). Briefly: Binding affinity to ARPC5 in human NCI-H358 cells at 1 uM by mass spectrometry based pull down assay. It counts as cell-based.
Data set [13] deals with Coatomer subunit beta (Homo sapiens) (UniProt P53618). As to the kind of experiment: Binding affinity to COPB1 in human NCI-H23 cells at 1 uM by mass spectrometry based pull down assay. Type of data set: cell-based.
The target in data set [14] is Deoxyribose-phosphate aldolase (Homo sapiens) (UniProt Q9Y315). Briefly: Binding affinity to DERA in human NCI-H358 cells at 1 uM by mass spectrometry based pull down assay. Type of data set: cell-based.
Data set [15] has as its target F-actin-capping protein subunit beta (Homo sapiens) (UniProt P47756). Briefly: Binding affinity to CAPZB in human NCI-H23 cells at 1 uM by mass spectrometry based pull down assay. It counts as cell-based.
Data set [16] addresses Glutamate--cysteine ligase catalytic subunit (Homo sapiens) (UniProt P48506). Briefly: Binding affinity to GCLC in human NCI-H23 cells at 1 uM by mass spectrometry based pull down assay. Type of data set: cell-based.
Data set [17] addresses (E3-independent) E2 ubiquitin-conjugating enzyme (Homo sapiens) (UniProt Q9C0C9). As to the kind of experiment: Binding affinity to UBE2O in human NCI-H358 cells at 1 uM by mass spectrometry based pull down assay. It counts as cell-based.
Data set [18] addresses Aldehyde dehydrogenase X, mitochondrial (Homo sapiens) (UniProt P30837). Briefly: Binding affinity to ALDH1B1 in human NCI-H358 cells at 1 uM by mass spectrometry based pull down assay. Type of data set: cell-based. The essentials:
as §1

Data set [19] deals with NCI-H23. As to the kind of experiment: Binding affinity to PTGES3L-AARSD1 in human NCI-H23 cells at 1 uM by mass spectrometry based pull down assay. Type of data set: cell-based.
The target of data set [20] is COP9 signalosome complex subunit 8 (Homo sapiens) (UniProt Q99627). Briefly: Binding affinity to COPS8 in human NCI-H358 cells at 1 uM by mass spectrometry based pull down assay. It counts as cell-based.
In data set [21] the target is T1, 80S Ribosome (Homo sapiens). As to the kind of experiment: Binding affinity to RPS26 in human NCI-H358 cells at 1 uM by mass spectrometry based pull down assay. It counts as cell-based.
For data set [22], the target named is E3 ubiquitin-protein ligase HUWE1 (Homo sapiens) (UniProt Q7Z6Z7). Briefly: Binding affinity to HUWE1 in human NCI-H23 cells at 1 uM by mass spectrometry based pull down assay. Type of data set: cell-based.
For data set [23], the target named is Retinaldehyde dehydrogenase 3 (Homo sapiens) (UniProt P47895). Briefly: Binding affinity to ALDH1A3 in human NCI-H358 cells at 1 uM by mass spectrometry based pull down assay. It counts as cell-based. Put shortly: as §1
For data set [24], the target named is Tyrosine-protein kinase Yes (Homo sapiens) (UniProt P07947). As to the kind of experiment: Binding affinity to YES1 in human NCI-H23 cells at 1 uM by mass spectrometry based pull down assay. It counts as cell-based.
Data set [25] deals with Proteasome activator complex subunit 3 (Homo sapiens) (UniProt P61289). Briefly: Binding affinity to PSME3 in human NCI-H23 cells at 1 uM by mass spectrometry based pull down assay. It counts as cell-based.

Activity data for 2 compounds are collected here from ChEMBL document CHEMBL4118021, “Studies of TAK1-centered polypharmacology with novel covalent TAK1 inhibitors” (Bioorg Med Chem, 2017).

Structures are written as SMILES. Activity calls are given as the source filed them. The calls are words filed in the database; no cut-off is given here.

Chain of Quinone oxidoreductase (Homo sapiens) (Q08257 whole entry): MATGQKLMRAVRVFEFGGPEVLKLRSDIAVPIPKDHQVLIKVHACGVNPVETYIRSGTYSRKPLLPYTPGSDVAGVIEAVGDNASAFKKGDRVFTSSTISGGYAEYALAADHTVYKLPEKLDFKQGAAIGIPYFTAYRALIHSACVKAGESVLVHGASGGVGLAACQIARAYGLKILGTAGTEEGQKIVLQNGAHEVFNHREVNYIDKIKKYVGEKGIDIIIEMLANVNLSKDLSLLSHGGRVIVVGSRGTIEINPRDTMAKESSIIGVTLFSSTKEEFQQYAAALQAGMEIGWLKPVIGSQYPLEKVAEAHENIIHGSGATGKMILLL
Chain of Aldehyde dehydrogenase X, mitochondrial (Homo sapiens) (P30837 whole entry): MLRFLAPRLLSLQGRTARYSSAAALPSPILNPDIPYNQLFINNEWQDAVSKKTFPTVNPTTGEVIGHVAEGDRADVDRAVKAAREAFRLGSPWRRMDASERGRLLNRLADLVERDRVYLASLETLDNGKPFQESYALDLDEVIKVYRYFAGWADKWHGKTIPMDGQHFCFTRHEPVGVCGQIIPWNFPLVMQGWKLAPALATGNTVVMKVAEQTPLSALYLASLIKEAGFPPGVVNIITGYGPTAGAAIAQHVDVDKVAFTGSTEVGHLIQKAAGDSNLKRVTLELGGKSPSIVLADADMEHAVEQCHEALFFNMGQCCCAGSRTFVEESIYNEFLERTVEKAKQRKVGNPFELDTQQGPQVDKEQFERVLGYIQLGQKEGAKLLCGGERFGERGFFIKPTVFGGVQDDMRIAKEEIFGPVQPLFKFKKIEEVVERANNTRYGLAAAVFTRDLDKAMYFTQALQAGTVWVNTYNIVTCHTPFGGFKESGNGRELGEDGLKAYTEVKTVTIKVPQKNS
Chain of Platelet-derived growth factor receptor alpha (Homo sapiens) (P16234 whole entry, the tested form may be a part): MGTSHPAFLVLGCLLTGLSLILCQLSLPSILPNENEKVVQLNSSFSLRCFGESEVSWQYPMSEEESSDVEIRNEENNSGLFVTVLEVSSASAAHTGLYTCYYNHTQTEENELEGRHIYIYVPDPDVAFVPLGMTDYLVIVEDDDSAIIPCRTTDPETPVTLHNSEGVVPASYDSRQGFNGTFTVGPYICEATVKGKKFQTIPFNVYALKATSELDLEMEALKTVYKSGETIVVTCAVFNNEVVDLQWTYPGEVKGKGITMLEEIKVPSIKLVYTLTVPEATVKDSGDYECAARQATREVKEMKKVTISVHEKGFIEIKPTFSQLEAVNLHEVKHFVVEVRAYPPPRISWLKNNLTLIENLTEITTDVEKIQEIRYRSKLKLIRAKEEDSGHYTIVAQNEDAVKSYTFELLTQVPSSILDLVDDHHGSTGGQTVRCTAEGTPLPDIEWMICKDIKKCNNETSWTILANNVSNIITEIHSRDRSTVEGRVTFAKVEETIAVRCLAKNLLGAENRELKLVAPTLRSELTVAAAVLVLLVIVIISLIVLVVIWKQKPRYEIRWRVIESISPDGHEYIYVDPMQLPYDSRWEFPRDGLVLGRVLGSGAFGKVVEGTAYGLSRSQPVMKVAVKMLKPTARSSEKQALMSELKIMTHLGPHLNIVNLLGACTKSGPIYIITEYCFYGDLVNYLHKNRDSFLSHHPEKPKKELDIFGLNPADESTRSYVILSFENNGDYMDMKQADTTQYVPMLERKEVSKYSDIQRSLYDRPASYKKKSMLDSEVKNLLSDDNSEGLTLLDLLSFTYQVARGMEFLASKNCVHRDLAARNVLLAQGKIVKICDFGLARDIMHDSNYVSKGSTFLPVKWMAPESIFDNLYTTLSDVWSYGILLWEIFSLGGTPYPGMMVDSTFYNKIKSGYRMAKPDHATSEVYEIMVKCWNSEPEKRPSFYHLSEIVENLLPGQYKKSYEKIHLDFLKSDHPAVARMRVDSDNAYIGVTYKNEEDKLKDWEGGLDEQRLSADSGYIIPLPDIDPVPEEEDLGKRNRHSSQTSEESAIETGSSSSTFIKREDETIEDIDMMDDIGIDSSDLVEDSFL
Chain of Glutamate--cysteine ligase catalytic subunit (Homo sapiens) (P48506 whole entry): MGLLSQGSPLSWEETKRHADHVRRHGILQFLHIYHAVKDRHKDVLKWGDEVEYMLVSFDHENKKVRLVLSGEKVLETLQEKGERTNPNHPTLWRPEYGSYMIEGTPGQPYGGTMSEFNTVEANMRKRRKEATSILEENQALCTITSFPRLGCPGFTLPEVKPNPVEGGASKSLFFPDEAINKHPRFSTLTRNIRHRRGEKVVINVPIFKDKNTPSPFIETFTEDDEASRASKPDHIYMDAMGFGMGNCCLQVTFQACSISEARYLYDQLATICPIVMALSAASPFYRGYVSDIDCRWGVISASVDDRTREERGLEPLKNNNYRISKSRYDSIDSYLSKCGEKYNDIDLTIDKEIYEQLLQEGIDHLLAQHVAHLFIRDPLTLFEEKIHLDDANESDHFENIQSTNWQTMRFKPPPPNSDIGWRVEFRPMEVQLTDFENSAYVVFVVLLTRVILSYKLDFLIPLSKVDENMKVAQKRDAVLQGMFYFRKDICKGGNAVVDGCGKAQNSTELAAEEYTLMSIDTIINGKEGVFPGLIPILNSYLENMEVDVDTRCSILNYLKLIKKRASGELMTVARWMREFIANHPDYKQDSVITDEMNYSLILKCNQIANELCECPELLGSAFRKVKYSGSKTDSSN
Chain of COP9 signalosome complex subunit 8 (Homo sapiens) (Q99627 whole entry, one chain of several): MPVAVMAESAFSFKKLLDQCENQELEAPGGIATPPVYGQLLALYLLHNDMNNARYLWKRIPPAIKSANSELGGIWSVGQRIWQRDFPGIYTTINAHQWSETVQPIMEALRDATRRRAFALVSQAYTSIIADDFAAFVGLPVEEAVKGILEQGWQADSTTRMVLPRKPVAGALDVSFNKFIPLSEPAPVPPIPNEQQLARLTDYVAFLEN
Chain of RNA-binding protein 3 (Homo sapiens) (P98179 whole entry): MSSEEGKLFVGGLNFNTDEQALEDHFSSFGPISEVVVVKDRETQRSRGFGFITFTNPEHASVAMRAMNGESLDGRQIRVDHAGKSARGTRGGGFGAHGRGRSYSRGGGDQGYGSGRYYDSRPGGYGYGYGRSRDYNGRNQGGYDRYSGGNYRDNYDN
Chain of Inter-alpha-trypsin inhibitor heavy chain H2 (Homo sapiens) (P19823 whole entry): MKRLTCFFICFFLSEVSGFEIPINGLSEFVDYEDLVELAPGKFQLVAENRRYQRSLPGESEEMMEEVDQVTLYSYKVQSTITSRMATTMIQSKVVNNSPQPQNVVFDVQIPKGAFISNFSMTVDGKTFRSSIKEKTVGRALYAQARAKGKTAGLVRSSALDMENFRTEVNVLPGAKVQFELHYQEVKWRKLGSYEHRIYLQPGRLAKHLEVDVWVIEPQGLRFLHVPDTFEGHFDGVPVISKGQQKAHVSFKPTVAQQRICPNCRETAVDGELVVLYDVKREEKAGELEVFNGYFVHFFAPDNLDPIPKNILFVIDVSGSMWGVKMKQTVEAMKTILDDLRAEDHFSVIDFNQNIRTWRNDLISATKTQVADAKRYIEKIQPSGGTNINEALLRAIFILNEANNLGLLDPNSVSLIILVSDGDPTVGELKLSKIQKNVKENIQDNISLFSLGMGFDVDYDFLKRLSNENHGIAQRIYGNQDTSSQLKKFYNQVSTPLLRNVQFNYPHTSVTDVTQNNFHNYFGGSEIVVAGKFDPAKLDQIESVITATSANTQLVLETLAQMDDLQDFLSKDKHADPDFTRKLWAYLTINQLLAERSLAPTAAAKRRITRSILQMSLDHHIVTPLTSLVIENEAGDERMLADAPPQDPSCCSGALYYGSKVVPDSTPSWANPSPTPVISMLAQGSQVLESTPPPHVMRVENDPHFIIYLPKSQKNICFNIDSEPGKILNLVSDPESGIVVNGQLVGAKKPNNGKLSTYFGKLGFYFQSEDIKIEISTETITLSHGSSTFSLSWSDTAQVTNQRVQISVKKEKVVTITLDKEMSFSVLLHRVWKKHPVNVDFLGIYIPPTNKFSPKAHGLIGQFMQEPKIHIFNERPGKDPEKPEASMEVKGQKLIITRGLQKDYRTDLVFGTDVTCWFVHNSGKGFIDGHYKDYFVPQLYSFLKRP
Chain of Tyrosine-protein kinase Yes (Homo sapiens) (P07947 2-543 limits assumed): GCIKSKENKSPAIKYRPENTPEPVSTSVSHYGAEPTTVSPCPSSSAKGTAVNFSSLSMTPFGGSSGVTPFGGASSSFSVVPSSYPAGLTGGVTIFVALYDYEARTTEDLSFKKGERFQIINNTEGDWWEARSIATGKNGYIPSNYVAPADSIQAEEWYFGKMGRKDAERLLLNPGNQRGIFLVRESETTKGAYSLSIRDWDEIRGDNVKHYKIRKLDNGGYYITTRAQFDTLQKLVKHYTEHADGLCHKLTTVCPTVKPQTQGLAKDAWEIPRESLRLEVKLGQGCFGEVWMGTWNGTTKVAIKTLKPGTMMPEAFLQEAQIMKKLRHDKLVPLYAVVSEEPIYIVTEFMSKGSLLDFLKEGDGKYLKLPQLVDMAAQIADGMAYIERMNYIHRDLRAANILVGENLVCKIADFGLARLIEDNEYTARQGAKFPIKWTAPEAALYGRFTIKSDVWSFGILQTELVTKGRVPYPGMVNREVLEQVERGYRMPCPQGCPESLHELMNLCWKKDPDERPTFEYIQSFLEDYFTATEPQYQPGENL
Chain of F-actin-capping protein subunit beta (Homo sapiens) (P47756 whole entry): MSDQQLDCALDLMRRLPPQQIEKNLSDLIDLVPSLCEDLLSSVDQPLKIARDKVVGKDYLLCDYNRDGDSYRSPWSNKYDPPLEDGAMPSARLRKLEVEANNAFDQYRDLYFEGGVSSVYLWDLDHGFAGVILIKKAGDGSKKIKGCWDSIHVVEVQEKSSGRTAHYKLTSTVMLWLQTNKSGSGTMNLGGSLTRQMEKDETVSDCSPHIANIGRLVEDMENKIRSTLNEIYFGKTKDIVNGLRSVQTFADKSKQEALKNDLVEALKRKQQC
Chain of Proteasome activator complex subunit 3 (Homo sapiens) (P61289 whole entry, one chain of several): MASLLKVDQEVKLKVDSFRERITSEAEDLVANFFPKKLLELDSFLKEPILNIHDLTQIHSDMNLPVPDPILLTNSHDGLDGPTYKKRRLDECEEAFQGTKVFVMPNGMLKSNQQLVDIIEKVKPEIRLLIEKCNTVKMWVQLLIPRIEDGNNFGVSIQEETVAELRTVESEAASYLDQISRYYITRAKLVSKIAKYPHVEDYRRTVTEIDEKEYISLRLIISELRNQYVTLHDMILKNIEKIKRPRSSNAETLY

For the compound `COc1cc(O)c2c(c1)/C=C/C[C@H](O)[C@H](O)C(=O)/C=C\C[C@H](C)OC2=O`, the figures for the Activity in data set [1] and in data set [2] were 44% and “Non-Toxic”, respectively.

Regarding `C=CC(=O)Nc1ccccc1Nc1nc(Nc2ccc(N3CCN(CCOCCOCCOCCNC(=O)CCCC[C@@H]4SC[C@@H]5NC(=O)N[C@@H]54)CC3)cc2)ncc1Cl`, the result in data set [3], in data set [4], in data set [5], in [6], in data set [7] and in [8] was Active. Besides, the result in data set [9], in data set [10], in [11], in [12], in data set [13] and in [14] was Active. In addition, the outcome in data set [15], in data set [16], in data set [17], in data set [18], in [19] and in data set [20] was Active. Also, the outcome in data set [21], in [22], in [23], in [24] and in data set [25] was Active.
